Results: ChEMBL document CHEMBL4706601, “The endocannabinoid system dual-target ligand N-cycloheptyl-1,2-dihydro-5-bromo-1-(4-fluorobenzyl)-6-methyl-2-oxo-pyridine-3-carboxamide improves disease severity in a mouse model of multiple sclerosis” (Eur J Med Chem, 2020)
The source made the active and inactive calls. The rule behind the calls is not given here.

Legend:
Cannabinoid receptor 1 [1] = biological target: T1, Cannabinoid receptor 1 (Homo sapiens, UniProt P21554); assay: Displacement of [3H]CP55940 from recombinant human CB1R expressed in CHO cell membranes incubated for 90 mins; parameters: species or system Membrane
[2] = biological target: T2, Fatty-acid amide hydrolase 1 (Homo sapiens, UniProt O00519); assay: Inhibition of FAAH in human U937 cells using [ethanolamine-1-3H]AEA as substrate preincubated for 15 mins followed by substrate addition and measured after 15 mins by liquid scintillation spectroscopy; format: cell-based, U-937
T2 sequence (O00519 whole entry): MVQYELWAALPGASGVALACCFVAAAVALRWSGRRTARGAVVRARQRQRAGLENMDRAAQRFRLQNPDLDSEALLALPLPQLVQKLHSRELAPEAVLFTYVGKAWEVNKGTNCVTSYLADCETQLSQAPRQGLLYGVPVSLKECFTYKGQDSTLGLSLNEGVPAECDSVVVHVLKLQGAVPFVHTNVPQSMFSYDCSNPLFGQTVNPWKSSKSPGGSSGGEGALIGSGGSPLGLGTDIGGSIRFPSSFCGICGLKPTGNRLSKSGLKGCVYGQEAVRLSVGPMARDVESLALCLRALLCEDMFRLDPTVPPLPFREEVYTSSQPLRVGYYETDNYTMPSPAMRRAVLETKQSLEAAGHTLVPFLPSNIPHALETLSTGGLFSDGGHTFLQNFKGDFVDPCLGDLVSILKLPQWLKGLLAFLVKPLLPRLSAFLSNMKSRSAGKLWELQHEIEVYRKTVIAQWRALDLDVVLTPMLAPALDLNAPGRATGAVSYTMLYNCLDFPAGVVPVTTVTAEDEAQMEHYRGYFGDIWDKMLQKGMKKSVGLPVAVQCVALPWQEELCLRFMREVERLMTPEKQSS
How it was run: (§1)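 Intact U937 cells, 10^6 per condition, pre-incubated with compound 15 min at 37 °C with shaking (screen at 10 μM; full curves for hits). Substrate: 1 μM AEA with 1 nM [3H]AEA (FAAH) or 10 μM 2-OG with 5 nM [3H]2-OG (MAGL), 15 min at 37 °C. Stopped with CHCl3:MeOH 1:1, aqueous tritium counted; mean ± SD, ≥3 experiments in triplicate.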

Cannabinoid receptor 2 [3] = biological target: T3, Cannabinoid receptor 2 (Homo sapiens, UniProt P34972); assay: Displacement of [3H]CP55940 from recombinant human CB2R expressed in CHO cell membranes incubated for 90 mins; parameters: species or system Membrane
[4] = biological target: T4, Lysophosphatidylserine lipase ABHD12 (Homo sapiens, UniProt Q8N2K0); assay: Inhibition of human ABHD12 expressed in HEK293 cells using 2-OG as substrate preincubated for 30 mins followed by substrate addition and measured after 5 mins by liquid scintillation spectroscopy; format: cell-based
T4 sequence (Q8N2K0 whole entry): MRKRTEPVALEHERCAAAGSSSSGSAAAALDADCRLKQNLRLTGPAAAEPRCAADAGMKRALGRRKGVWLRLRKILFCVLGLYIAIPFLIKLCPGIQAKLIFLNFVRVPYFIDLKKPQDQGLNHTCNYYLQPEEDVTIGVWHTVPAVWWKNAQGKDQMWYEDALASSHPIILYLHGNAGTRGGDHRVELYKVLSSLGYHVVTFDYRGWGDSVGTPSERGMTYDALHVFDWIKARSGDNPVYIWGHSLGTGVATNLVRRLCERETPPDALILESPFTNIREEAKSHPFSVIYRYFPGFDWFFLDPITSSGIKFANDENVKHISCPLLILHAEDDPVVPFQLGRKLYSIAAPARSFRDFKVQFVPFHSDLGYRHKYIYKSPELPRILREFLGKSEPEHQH
How it was run: (§2)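 Homogenates (40 µg) from HEK293 stably expressing hABHD6 or hABHD12 pre-incubated with compound 30 min at 37 °C in […], 0.1% BSA, pH 7.6; then 10 μM 2-OG for 5 min at 37 °C. Aqueous phase tritium counted after CHCl3:MeOH stop; no-enzyme blanks and non-transfected HEK293 hydrolysis subtracted. Controls WWL70 10 μM, THL 20 μM.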

Monoglyceride lipase = biological target: T5, Monoglyceride lipase (Homo sapiens, UniProt Q99685); assay: Inhibition of MAGL in human U937 cells using [glycerol-1,2,3-3H]2-OG as substrate preincubated for 15 mins followed by substrate addition and measured after 15 mins by liquid scintillation spectroscopy; format: cell-based, U-937; how it was run: as §1
T5 sequence (Q99685 whole entry): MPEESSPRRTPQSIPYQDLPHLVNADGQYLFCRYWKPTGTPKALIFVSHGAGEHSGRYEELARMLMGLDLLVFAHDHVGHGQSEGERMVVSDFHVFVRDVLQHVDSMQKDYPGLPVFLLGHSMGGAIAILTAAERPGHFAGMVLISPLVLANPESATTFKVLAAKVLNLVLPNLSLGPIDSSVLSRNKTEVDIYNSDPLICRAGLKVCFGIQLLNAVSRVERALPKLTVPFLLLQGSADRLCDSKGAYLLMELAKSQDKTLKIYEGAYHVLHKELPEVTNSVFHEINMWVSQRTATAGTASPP

[5] = biological target: T6, Monoacylglycerol lipase ABHD6 (Homo sapiens, UniProt Q9BV23); assay: Inhibition of human ABHD6 expressed in HEK293 cells using 2-OG as substrate preincubated for 30 mins followed by substrate addition and measured after 5 mins by liquid scintillation spectroscopy; format: cell-based; how it was run: as §2
T6 sequence (Q9BV23 whole entry): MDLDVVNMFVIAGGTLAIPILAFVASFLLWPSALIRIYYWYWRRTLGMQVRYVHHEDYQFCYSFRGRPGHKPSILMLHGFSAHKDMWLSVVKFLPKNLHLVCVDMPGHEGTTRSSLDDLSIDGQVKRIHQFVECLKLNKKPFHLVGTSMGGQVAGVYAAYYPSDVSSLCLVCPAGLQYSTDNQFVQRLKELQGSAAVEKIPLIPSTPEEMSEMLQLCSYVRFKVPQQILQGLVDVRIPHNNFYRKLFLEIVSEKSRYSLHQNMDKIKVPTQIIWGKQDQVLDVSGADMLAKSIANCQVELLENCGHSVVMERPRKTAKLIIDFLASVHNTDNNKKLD

[6] = biological target: Cannabinoid receptor 2 (Mus musculus) (UniProt P47936); assay: Agonist activity at CB2R in LPS induced mouse BV2 cells assessed as decrease in IL-1beta secretion at 10 uM preincubated for 30 mins followed by LPS stimulation for 4 hrs by ELISA; format: cell-based; details: BV-2, filed as agonist, time 270.0 min
How it was run: (§3)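 BV-2 murine microglia grown in high-glucose DMEM with 10% FBS. Treatments in FBS-free medium: test agonist 10 μM for 30 min, then LPS 5 μg/ml for 4 h; SR144528 10 μM given 15 min before agonist. DMSO ≤0.1% final. Medium spun 10 min at 1000×g; IL-1β, IL-6, IL-10 quantified by ELISA; three independent experiments in duplicate.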

[7] = biological target: Cannabinoid receptor 2 (Mus musculus) (UniProt P47936); assay: Agonist activity at CB2R in LPS induced mouse BV2 cells assessed as decrease in IL6 secretion at 10 uM preincubated for 30 mins followed by LPS stimulation for 4 hrs by ELISA; format: cell-based; details: BV-2, filed as agonist, time 270.0 min; how it was run: as §3
[8] = biological target: Cannabinoid receptor 2 (Mus musculus) (UniProt P47936); assay: Agonist activity at CB2R in LPS induced mouse BV2 cells assessed as increase in IL-10 secretion at 10 uM preincubated for 30 mins followed by LPS stimulation for 4 hrs by ELISA; format: cell-based; details: BV-2, filed as agonist, time 270.0 min; how it was run: as §3
Cannabinoid receptor 2 [9] = biological target: T3, Cannabinoid receptor 2; assay: Agonist activity at human CB2R expressed in CHO cell membranes after 90 mins by [35S]GTPgammaS assay; format: functional, Membrane
How it was run: (§4)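 In-house CHO membranes expressing hCB1 or hCB2 (10 µg) in 50 mM Tris-HCl, 3 mM MgCl2, 0.2 mM EDTA, 100 mM NaCl, 0.5% fatty-acid-free BSA, pH 7.4, with 10 μM GDP and 0.1 nM [35S]GTPγS. Incubated 90 min at 30 °C; antagonist pre-incubated 30 min. Nonspecific binding with 10 μM GTPγS; bound label by filtration and counting; ≥3 experiments in triplicate.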

Homo sapiens = species on record: Homo sapiens; assay: Selectivity index, ratio of Ki for human CB1R expressed in CHO cell membranes to Ki for human CB2R expressed in CHO cell membranes; format: cell-based
Cannabinoid receptor 1 [10] = biological target: T1, Cannabinoid receptor 1; assay: Agonist activity at human CB1R expressed in CHO cell membranes after 90 mins by [35S]GTPgammaS assay; format: functional, Membrane; how it was run: as §4
[11] = biological target: Cannabinoid receptor 1 (Rattus norvegicus) (UniProt P20272); assay: Agonist activity at CB1R in Sprague-Dawley rat hippocampal synaptosomes assessed as inhibition of 4-AP evoked glutamate release at 10 uM preincubated for 8 mins followed by 4-AP addition in presence of 1 uM CB2R antagonist, SR144528 by HPLC analysis; format: subcellular; details: Hippocampus, filed as agonist
How it was run: (§5)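 Rat (male Sprague Dawley, 200-250 g) hippocampal synaptosomes from Percoll gradient, superfused at 37 °C (0.5 ml/min); 4-AP 600 μM for 2 min. Compounds and antagonists (SR141716A, SR144528, 1 μM) added 8 min before 4-AP and kept during it; basal effects tested by 2-min exposure alone. Endogenous glutamate by HPLC as pmol/mg protein; overflow = stimulated minus basal in control chambers; n = 3–9, triplicate.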

[12] = biological target: Cannabinoid receptor 1 (Rattus norvegicus) (UniProt P20272); assay: Agonist activity at CB1R in Sprague-Dawley rat hippocampal synaptosomes assessed as inhibition of 4-AP evoked glutamate release at 10 uM preincubated for 8 mins followed by 4-AP addition by HPLC analysis; format: subcellular; details: Hippocampus, filed as agonist; how it was run: as §5

T3 sequence (P34972 whole entry): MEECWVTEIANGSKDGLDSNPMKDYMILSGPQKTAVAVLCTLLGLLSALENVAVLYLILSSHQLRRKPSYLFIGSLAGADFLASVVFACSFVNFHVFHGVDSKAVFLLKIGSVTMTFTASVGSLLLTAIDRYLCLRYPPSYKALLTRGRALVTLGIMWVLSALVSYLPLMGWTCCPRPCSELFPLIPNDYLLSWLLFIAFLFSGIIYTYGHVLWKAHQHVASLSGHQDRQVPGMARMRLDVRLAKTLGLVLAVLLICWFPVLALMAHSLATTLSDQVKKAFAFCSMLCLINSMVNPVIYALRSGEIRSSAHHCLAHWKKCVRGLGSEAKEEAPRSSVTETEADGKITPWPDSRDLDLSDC
T1 sequence (P21554 whole entry): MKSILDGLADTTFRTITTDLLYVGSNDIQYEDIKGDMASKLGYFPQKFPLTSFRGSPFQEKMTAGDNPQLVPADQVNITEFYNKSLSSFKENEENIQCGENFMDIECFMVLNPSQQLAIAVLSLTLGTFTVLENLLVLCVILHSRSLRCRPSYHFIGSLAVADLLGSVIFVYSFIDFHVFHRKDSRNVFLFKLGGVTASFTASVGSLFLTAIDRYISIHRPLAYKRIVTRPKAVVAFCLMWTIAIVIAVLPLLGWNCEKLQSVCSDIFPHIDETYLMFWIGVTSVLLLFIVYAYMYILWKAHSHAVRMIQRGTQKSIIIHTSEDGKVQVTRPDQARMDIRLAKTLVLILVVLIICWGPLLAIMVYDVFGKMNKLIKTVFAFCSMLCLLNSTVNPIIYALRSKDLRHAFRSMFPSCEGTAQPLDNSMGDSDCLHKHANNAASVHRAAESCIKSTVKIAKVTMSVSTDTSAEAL
Sequence of Cannabinoid receptor 2 (Mus musculus) (P47936 whole entry): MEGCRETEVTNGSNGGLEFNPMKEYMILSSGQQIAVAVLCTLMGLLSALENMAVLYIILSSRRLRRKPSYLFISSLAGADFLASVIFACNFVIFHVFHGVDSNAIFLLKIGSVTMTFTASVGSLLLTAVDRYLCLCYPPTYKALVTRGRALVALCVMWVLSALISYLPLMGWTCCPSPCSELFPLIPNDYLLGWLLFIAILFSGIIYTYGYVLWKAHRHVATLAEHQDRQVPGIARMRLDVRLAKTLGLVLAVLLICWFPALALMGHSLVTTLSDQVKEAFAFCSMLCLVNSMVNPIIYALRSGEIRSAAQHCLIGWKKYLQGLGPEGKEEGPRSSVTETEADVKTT
Sequence of Cannabinoid receptor 1 (Rattus norvegicus) (P20272 whole entry, the tested form may be a part): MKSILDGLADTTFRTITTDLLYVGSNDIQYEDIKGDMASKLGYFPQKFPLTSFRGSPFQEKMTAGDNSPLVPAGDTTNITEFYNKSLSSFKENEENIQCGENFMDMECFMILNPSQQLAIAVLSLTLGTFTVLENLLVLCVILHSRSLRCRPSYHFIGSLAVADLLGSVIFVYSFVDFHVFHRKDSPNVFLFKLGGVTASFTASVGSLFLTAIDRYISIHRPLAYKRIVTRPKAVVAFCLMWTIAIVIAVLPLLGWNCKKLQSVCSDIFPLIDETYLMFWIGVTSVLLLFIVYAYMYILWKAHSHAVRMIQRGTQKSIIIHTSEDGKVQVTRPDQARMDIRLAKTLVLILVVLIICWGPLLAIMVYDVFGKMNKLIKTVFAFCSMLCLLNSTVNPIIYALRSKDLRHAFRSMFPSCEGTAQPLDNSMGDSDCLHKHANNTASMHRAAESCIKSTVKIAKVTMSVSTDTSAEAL

SMILES	Ki (Cannabinoid receptor 1 [1])	IC50 [2]	Ki (Cannabinoid receptor 2 [3])	IC50 [4]	IC50 (Monoglyceride lipase)	IC50 [5]	Activity [6]	Activity [7]	Activity [8]	EC50 (Cannabinoid receptor 2 [9])	Ratio Ki (Homo sapiens)	EC50 (Cannabinoid receptor 1 [10])	Activity [11]	Activity [12]
CC(=O)N[C@@H]1[C@@H](O)[C@H](O)[C@@H](CO)O[C@H]1NC(=O)c1cc(Br)c(C)n(Cc2ccc(F)cc2)c1=O	> 10 µM	> 10 µM	> 10 µM	> 10 µM	> 10 µM	> 10 µM	–	–	–	–	–	–	–	–
CCCC(C)(C)c1ccc2c(c1)OC(C)(C)[C@@H]1CC=C(C)C[C@@H]21	–	–	–	–	–	–	Active	Active	Active	–	–	–	–	–
Cc1c(F)cc(C(=O)NC2CCCCCC2)c(=O)n1Cc1ccc(F)cc1	0.0049 µM	> 10 µM	0.0057 µM	> 10 µM	> 10 µM	> 10 µM	–	–	–	0.0244 µM	0.86	0.0432 µM	–	–
Cc1nc(OCc2ccc(F)cc2)c(C(=O)NC2CCCCCC2)cc1-c1ccc(F)cc1	4.6 µM	> 10 µM	0.531 µM	> 10 µM	> 10 µM	> 10 µM	–	–	–	–	–	–	–	–
CCCCC/C=C\C/C=C\C/C=C\C/C=C\CCCC(=O)NCCCl	–	–	–	–	–	–	–	–	–	–	–	–	Active	Active
Cc1ccc(C(=O)NC2CCCCCC2)c(OCc2ccc(F)cc2)n1	0.0166 µM	> 10 µM	0.0339 µM	> 10 µM	> 10 µM	> 10 µM	–	–	–	0.0116 µM	0.49	0.0862 µM	–	–
COc1ccc(-c2cc(C(=O)NC3CCCCCC3)c(OCc3ccc(F)cc3)nc2C)cc1	> 10 µM	> 10 µM	0.919 µM	> 10 µM	> 10 µM	0.53 µM	–	–	–	–	–	–	–	–
